From ChEMBL document CHEMBL1126142, “Potential antitumor agents. 64. Synthesis and antitumor evaluation of dibenzo[1,4]dioxin-1-carboxamides: a new class of weakly binding DNA-intercalating agents” (J Med Chem, 1992) come the findings set out here.

What is called IC50 is the concentration needed to halve the response being measured. High values mean a need for much substance, low ones inhibition by little substance. As a reminder, the ILS is the gain in survival time of treated over control animals, in per cent.

Molecules are shown by their SMILES. Calls of active or inactive are those of the source. No cut-off for these calls is given here.

Series [1] in a line: Lipophilicity (Rm). The format is physicochemical. The note with it: AMSA internal standard. In a few lines:
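Relative lipophilicity (Rm) was determined chromatographically using 4'-(9-acridinylamino)methanesulfonanilide (AMSA) as internal standard.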

Series [2] in a line: In vivo the optimal dose administered intraperitoneally to wild-type P388 murine leukemia cells. The format is functional, Mus musculus. In outline: (§1)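 Mice received 10^6 tumor cells intraperitoneally. After 24 h, drug was given ip as a solution in 0.1 mL 30% v/v EtOH/water on days 1, 5 and 9. The optimal dose is expressed as mg/kg per day. Groups were 6 mice, with tests in duplicate.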

Series [3] has as its system P388. As to the kind of experiment: Inhibitory activity against mutant murine leukemia cell line P388/AMSA. In kind it is functional, cell-based. The note with it: Mus musculus. In outline:
(§2)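 A 96-well plate growth-inhibition assay in culture was run with full dose-response curves. IC50 was the drug concentration (μM) reducing cell growth to 50% of untreated controls. Values are means of three determinations. The P388/AMSA subline carries a structurally altered topoisomerase II.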

For another series, the system named is Nucleic Acid. As to the kind of experiment: Binding constant to poly[d(A-T)] by displacement of ethidium bromide. In kind it is nucleic-acid assay.
Series [4] is described as follows: Percentage increase in lifespan with compound after treating wild-type P388 murine leukemia cells with optimal dose. In kind it is functional, Mus musculus. In a few lines:
(§3)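 Mice bearing wild-type P388 leukemia, 10^6 cells inoculated intraperitoneally; drug given ip in 0.1 mL 30% v/v EtOH/water on days 1, 5 and 9, starting 24 h after inoculation. ILS = percentage increase in lifespan of treated over untreated tumor-bearing mice at the optimal dose (mg/kg per day); >20% counted significant. Groups of 6 mice, tests in duplicate.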

Series [5] can be described thus: Cytotoxicity measured on wild-type P388 murine leukemia cells. The format is functional, cell-based. The note with it: Mus musculus. In outline: as §2
A short description of series [6]: In vivo percentage increase in lifespan with compound after treating wild-type P388 murine leukemia cells with optimal dose. In kind it is functional, Mus musculus. In a few lines:
as §3

A short description of series [7]: In vivo optimal dose administered intraperitoneally to wild-type P388 murine leukemia cells. The format is functional, Mus musculus. In a few lines:
as §1

For series [8], the system named is P388. As to the kind of experiment: In vivo percentage increase in lifespan with compound after treating wild-type P388 murine leukemia cells with optimal dose; Not active. In kind it is functional, organism-based. The conditions noted are these: Mus musculus.
The test system of series [9] is P388. As to the kind of experiment: Inhibitory activity against P388 murine leukemia cell which is topoisomerase II enzyme and resistant to classical topo II Inhibitors. The note with it: Mus musculus. In kind it is functional, cell-based. In a few lines: as §2

As for `COc1cccc2c1Oc1c(cccc1C(=O)NCCN(C)C)O2`, in [1], the Rm is listed as -0.02. The OD in [2] came to 45 mg/kg. Moreover, the results for the IC50 (in the series with P388 [3]; in series [5]) were 0.52 µM and 0.38 µM, respectively. In the series with Nucleic Acid, this molecule showed a Log K of 5.55. The ILS in [4] was 45%.

In [1], `Cc1cccc2c1Oc1c(cccc1C(=O)NCCN(C)C)O2` showed a Rm of 0.09. Also, in series [2], the OD stood at 100 mg/kg. For the same molecule, the IC50 with P388 [3] was 7.7 µM; in [5], 0.25 µM. The Log K in the series on Nucleic Acid is 5.28. The increase in lifespan (ILS) in series [4] came out at 144%.

`CN(C)CCNC(=O)c1cccc2c1Oc1ccccc1O2`: the Rm in [1] was 0.01. Further, the IC50 with P388 [3] was 1.8 µM; in series [5], 3 µM. The molecule further showed a Log K in the series on Nucleic Acid of 5.05. In addition, the ILS in series [6] was found to be 76%. The molecule further returned an OD in series [7] of 150 mg/kg.

`CN(C)CCCCNC(=O)c1cccc2c1Oc1ccccc1O2` displayed a Rm in series [1] of 0.13. The molecule also had a Log K in the series on Nucleic Acid of 4.9. The ILS entry in the series on P388 [8] is “inactive”. Also, the OD in series [7] is 150 mg/kg. Also, the IC50 in [5] is greater than 20 µM.

Take `CN(C)CCNC(=O)c1ccc2c(c1)Oc1ccccc1O2`: in [1], the Rm was found to be 0.11. In series [2], this molecule gave an OD of 150 mg/kg. The Log K in the series with Nucleic Acid came out at 4.84. In addition, the ILS result in the series with P388 [8] was “inactive”. This molecule also had an IC50 in series [5] of 5.8 µM.

In turn, `CN(C)CCNC(=O)c1ccc2c(c1)Oc1ccc(C(=O)NCCN(C)C)cc1O2` returned a Rm in [1] of -1.21. In [2], this molecule yielded an OD of 225 mg/kg. The molecule further displayed a Log K in the series on Nucleic Acid of 6.81. Moreover, in the series on P388 [8], the ILS result is “inactive”. Also, in series [5], the IC50 is greater than 10 µM.

The molecule `CN(C)CCNC(=O)c1cc([N+](=O)[O-])cc2c1Oc1ccccc1O2` displayed a Rm in [1] of -0.16. Besides, in series [2], the OD is 225 mg/kg. This molecule displayed a Log K with Nucleic Acid of 5.37. In the series on P388 [8], the ILS result is “inactive”. Moreover, 1.7 µM corresponded to half-maximal inhibition in [5] (IC50).

In series [1], `CN(C)CCNC(=O)c1cccc2c1Oc1c(cccc1C(=O)NCCN(C)C)O2` yielded a Rm of -0.68. In [2], this molecule displayed an OD of 100 mg/kg. The Log K in the series with Nucleic Acid worked out at 4.48. Also, the ILS entry with P388 [8] is “inactive”. Besides, in series [5], the 50% inhibitory concentration (IC50) was found to be 0.72 µM.

On to `CN(C)CCNC(=O)c1cccc2c1Oc1cccc([N+](=O)[O-])c1O2`, for which, in [1], the Rm is given as -0.2. The OD in series [2] came out at 150 mg/kg. Moreover, in the series with Nucleic Acid, the Log K was determined as 5.06. Besides, in the series on P388 [8], the ILS result was “inactive”. In series [5], this molecule showed an IC50 of 2.5 µM.

For the molecule `CN(C)CCNC(=O)c1cccc2c1Oc1cccnc1O2`, the Rm in series [1] is -0.49. The OD in series [2] was found to be 100 mg/kg. The molecule further registered a Log K in the series with Nucleic Acid of 4.73. In the series with P388 [8], the ILS entry is “inactive”. This molecule also displayed an IC50 in series [5] of 8 µM.

Turning to `CN(C)CCNC(=O)c1cccc2c1Oc1ccc(Br)cc1O2`, the Rm in [1] came to 0.18. The OD in series [2] worked out at 100 mg/kg. In addition, the Log K with Nucleic Acid came to 5.34. Besides, the ILS entry with P388 [8] is “inactive”. In [5], the IC50 worked out at 1.9 µM.

`CN(C)CCNC(=O)c1cccc2c1Oc1c(cccc1[N+](=O)[O-])O2` came in with a Rm in series [1] of -0.28. In addition, the OD in series [2] was 20 mg/kg. Moreover, the IC50 was 0.45 µM in the series on P388 [3] and 0.032 µM in series [5]. Moreover, in the series with Nucleic Acid, the Log K is 5.11. Moreover, the ILS result in the series with P388 [8] was “inactive”.

In series [1], `Cc1cccc2c1Oc1cccc(C(=O)NCCN(C)C)c1O2` displayed a Rm of 0.14. In addition, in series [2], the OD amounted to 45 mg/kg. Also, the Log K with Nucleic Acid stood at 5.26. Also, in the series on P388 [8], the ILS entry was “inactive”. In series [5], this molecule had an IC50 of 2.1 µM.

For the molecule `CN(C)CCNC(=O)c1cccc2c1Oc1cccc(Cl)c1O2`, the Rm in series [1] was 0.21. Besides, in [2], the OD amounted to 100 mg/kg. The molecule further yielded a Log K with Nucleic Acid of 5.15. The ILS result in the series on P388 [8] is “inactive”. Moreover, in [5], it took 1.3 µM to reach half-maximal inhibition (IC50).

`CN(C)CCNC(=O)c1cccc2c1Oc1c(Br)cccc1O2`: the Rm in [1] was -0.01. The same molecule came in with an OD in series [2] of 100 mg/kg. The IC50 with P388 [3] is 0.73 µM; in [5] it was 0.21 µM. The molecule further showed a Log K in the series with Nucleic Acid of 5.23. Besides, the ILS in [4] turned out to be 154%.

Turning to `CN(C)CCNC(=O)c1cccc2c1Oc1cc([N+](=O)[O-])ccc1O2`, the Rm in series [1] is -0.14. The molecule also came in with an OD in series [2] of 150 mg/kg. The molecule also returned a Log K with Nucleic Acid of 5.64. In series [4], the ILS is listed as 96%. The IC50 in series [5] was 3.7 µM.

In the case of `CN(C)CCNC(=O)c1cccc2c1Oc1cc(Cl)c(Cl)cc1O2`, the Rm in series [1] came out at 0.25. The same molecule returned an OD in series [2] of 150 mg/kg. The ILS entry in the series with P388 [8] was “inactive”. For the same molecule, the IC50 in series [5] came to 5.13 µM; with P388 [9] it was 0.83 µM.

Molecule `CN(C)CCNC(=O)c1cccc2c1Oc1c(Cl)cccc1O2` registered a Rm in series [1] of -0.01. In [2], this molecule returned an OD of 100 mg/kg. In addition, the IC50 was determined as 2.6 µM in the series with P388 [3] and 0.23 µM in series [5]. In the series with Nucleic Acid, the Log K was found to be 5.48. The ILS in [4] was found to be 106%.

Turning to `CN(C)CCNC(=O)c1cccc2c1Oc1ncccc1O2`, the Rm in series [1] is listed as -0.38. The molecule further displayed an OD in series [2] of 65 mg/kg. The ILS result in the series with P388 [8] was “inactive”. Besides, the IC50 in series [5] stood at 0.83 µM; in the series with P388 [9], 0.93 µM.

As to `CN(C)CCNC(=O)c1cccc2c1Oc1ccc([N+](=O)[O-])cc1O2`, in [1], the Rm is -0.14. In [2], this molecule came in with an OD of 150 mg/kg. The same molecule returned a Log K in the series on Nucleic Acid of 5.64. Besides, the increase in life span (ILS) in series [4] came out at 96%. The molecule also had an IC50 in series [5] of 6 µM.

`COc1cccc2c1Oc1cccc(C(=O)NCCN(C)C)c1O2`: in series [1], the Rm is on record as -0.19. This molecule registered an OD in [2] of 100 mg/kg. The same molecule yielded a Log K in the series with Nucleic Acid of 5.18. The ILS entry in the series on P388 [8] was “inactive”. The molecule further showed an IC50 in series [5] of 1.6 µM.

In series [1], `CN(C)CCNC(=O)c1cccc2c1Oc1cc(Br)ccc1O2` came in with a Rm of 0.18. This molecule also returned an OD in series [2] of 150 mg/kg. In the series with Nucleic Acid, this molecule had a Log K of 5.35. In addition, in the series with P388 [8], the ILS entry was “inactive”. Also, the IC50 in series [5] came to 3 µM.

Take `CN(C)CCNC(=O)c1cccc2c1Oc1ccc(Cl)cc1O2`: in series [1], the Rm came out at 0.1. This molecule displayed an OD in [2] of 100 mg/kg. In the series on Nucleic Acid, this molecule yielded a Log K of 5.11. The ILS result in the series on P388 [8] is “inactive”. For the same molecule, it took 1.6 µM to reach half-maximal inhibition in [5] (IC50).

In turn, `Cc1ccc2c(c1)Oc1cccc(C(=O)NCCN(C)C)c1O2` registered a Rm in [1] of 0.2. In addition, in series [2], the OD was 45 mg/kg. The molecule also had a Log K in the series on Nucleic Acid of 5.11. Besides, the ILS result with P388 [8] is “inactive”. The IC50 in series [5] came to 3.3 µM.
